Measurements from different studies.
Target: Dual specificity mitogen-activated protein kinase kinase 4 (MAP2K4, Homo sapiens, UniProt P45985)
One construct used (P45985 1-399): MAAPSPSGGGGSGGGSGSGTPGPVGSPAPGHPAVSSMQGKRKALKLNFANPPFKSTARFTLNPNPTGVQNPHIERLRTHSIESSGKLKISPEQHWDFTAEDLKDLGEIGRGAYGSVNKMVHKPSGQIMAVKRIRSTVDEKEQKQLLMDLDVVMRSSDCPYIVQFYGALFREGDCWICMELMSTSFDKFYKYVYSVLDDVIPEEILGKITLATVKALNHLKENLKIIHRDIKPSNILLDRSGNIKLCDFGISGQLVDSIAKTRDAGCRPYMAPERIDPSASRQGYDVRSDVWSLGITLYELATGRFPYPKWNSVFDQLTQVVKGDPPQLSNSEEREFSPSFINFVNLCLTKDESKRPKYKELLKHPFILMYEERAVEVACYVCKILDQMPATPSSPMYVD

O=C(NCCCN1CCOCC1)c1ccc(Nc2ncc(Cl)c(-c3ccc(Cl)s3)n2)cc1 — remaining binding (binding, competition with immobilised ligand; 1 µM): 56%
FC(F)(F)Oc1cccc(-c2cnc3ccc(-c4ccncc4)nn23)c1 — remaining binding (cell-free assay, competition with immobilised ligand; 5 µM): 69%
CCN1CCN(Cc2ccc(C(=O)Nc3ccc(C)c(Oc4ccc5c(c4)CC(=O)N5)c3)cc2C(F)(F)F)CC1 — remaining binding (binding, competition with immobilised ligand; 1 µM): 100%
COc1cnc(Nc2cccc(S(N)(=O)=O)c2)nc1N1CCN(c2ccccc2)CC1 — remaining binding (binding, competition with immobilised ligand; 1 µM): 99%
O=C1CCc2cc(Nc3cc(OC4CCOCC4)c([N+](=O)[O-])cc3Cl)ccc2N1 — remaining binding (cell-free assay, competition with immobilised ligand; 1 µM): 100%
C=CC(=O)N1CCC(C(=O)NCC(=O)N2CCN(c3nc(-c4cnc(N)nc4C(F)F)nc(N4CCOCC4)n3)CC2)CC1 — remaining binding (binding, competition with immobilised ligand; 1 µM): 100%
Cn1cc(Cl)c2c(Oc3c(F)cc(Nc4cc(Cl)nc(N)n4)cc3F)ccnc21 — remaining binding (cell-free assay, competition with immobilised ligand; 0.1 µM): 80%
CN(C)c1nccc(-c2cnn3ncccc23)n1 — remaining binding (binding; 1 µM): 81%
CS(=O)(=O)N1CCCC(NC(=O)[C@H](CCC2CCCCC2)NC(=O)c2ccc(CNC(=O)c3cnc4ccccn34)cc2)C1 (stereo partly drawn) — remaining binding (cell-free assay, competition with immobilised ligand; 0.1 µM): 100%
N[C@@H]1CCN(c2nccc(-c3cnn4ncccc34)n2)C1 — remaining binding (binding; 1 µM): 99%
CC(=O)N1CCC(c2ccc(C(=O)NC3=NCCN3)cc2C(F)(F)F)CC1 — remaining binding (cell-free assay, competition with immobilised ligand; 1 µM): 100%
c1cncc(-c2cccc(Nc3nccc(NC4CCCCC4)n3)c2)c1 — remaining binding (binding, competition with immobilised ligand; 10 µM): 64%
CC1CCCN1c1nccc(-c2cnn3ncccc23)n1 (stereo not drawn) — remaining binding (binding; 1 µM): 100%
Cc1cc(C)c(-n2ccn3nc(-c4cccnc4)cc23)cc1NC(=O)c1cc(C#N)cc(S(F)(F)(F)(F)F)c1 — remaining binding (cell-free assay, competition with immobilised ligand; 0.1 µM): 74.7%
C[C@@H](c1ccc(-n2cnc3c(N)ncnc32)cc1)N1CCc2nn(C)c(Cc3ccccc3)c2C1=O — remaining binding (binding, competition with immobilised ligand; 0.1 µM): 57%
CN(C)c1ncc(F)c(-c2cnn3ncccc23)n1 — remaining binding (binding; 1 µM): 100%
O=C(c1ccc(Nc2nccc(-c3cc4ccccc4s3)n2)cc1)N1CCC(N2CCCC2)CC1 — remaining binding (binding, competition with immobilised ligand; 1 µM): 78%
F[C@@H]1CCN(c2nccc(-c3cnn4ncccc34)n2)C1 — remaining binding (binding; 1 µM): 100%
O=C(Nc1c[nH]nc1C(=O)NC1CCNCC1)c1cc(F)cc(F)c1 — remaining binding (binding, competition with immobilised ligand; 1 µM): 94%
CN(c1nccc(-c2cnn3ncccc23)n1)C1CC1 — remaining binding (binding; 1 µM): 100%
CC1=C(C#N)C(c2ccc3c(c2)c(NC(=O)c2ccccc2C)nn3C)C(C#N)=C(C)N1 — remaining binding (cell-free assay, competition with immobilised ligand; 1 µM): 79%
